Test [1] deals with NCI-H1975. Nature of the test: Antiproliferative activity against gefitinib-resistant human NCI-H1975 cells after 1 to 3 days by MTS assay. The class given is functional. An outline of the steps: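 H1975 (gefitinib-resistant NSCLC, T790M/L858R EGFR) cells exposed to compound at a range of concentrations; viability read by MTS assay at 1, 2 and 3 days of treatment. Data given as mean ± SD, n = 4.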

Test [2] deals with Heat shock protein HSP 90-beta (Homo sapiens) (UniProt P08238). In words: Inhibition of HSP90 in gefitinib-resistant human NCI-H1975 cells assessed as downregulation of Ser473 phosphorylated AKT level at 1 to 100 uM after 24 hrs by Western blot method. The class given is cell-based. An outline of the steps:
(§1)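 Dose-response immunoblotting: H1975 cells incubated 24 h with increasing compound concentrations, then lysates probed by Western blot for Hsp90 clients (EGFR, Her2, Met, Akt), downstream signaling proteins and Hsp70. Geldanamycin (1 μM) positive control; DMSO negative control.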
Background: In western blotting, separated proteins are transferred to a membrane and probed.

For test [3] the target is unchanged. In words: Inhibition of HSP90 in gefitinib-resistant human NCI-H1975 cells assessed as degradation of HER2 at 40 uM after 24 hrs by Western blot method. The class given is cell-based. An outline of the steps: (§2)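 H1975 cells treated 24 h with each compound at 40 μM; Hsp90 client proteins and Hsp70 probed by Western blot. Geldanamycin (1 μM) as positive control, DMSO as negative control.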

Test [4] shares this target. In words: Inhibition of HSP90 in gefitinib-resistant human NCI-H1975 cells assessed as transcriptional upregulation of Hsp70 at 40 uM after 24 hrs by Western blot method. The class given is cell-based. An outline of the steps: as §2
The target is the same in test [5]. Nature of the test: Inhibition of HSP90 in gefitinib-resistant human NCI-H1975 cells assessed as degradation of MET after 24 hrs by Western blot method. The class given is cell-based. An outline of the steps:
as §1

The target is the same in test [6]. In words: Inhibition of HSP90 in gefitinib-resistant human NCI-H1975 cells assessed as degradation of AKT after 24 hrs by Western blot method. The class given is cell-based. In short, it runs like this:
as §1

Test [7] shares this target. Nature of the test: Inhibition of HSP90 in gefitinib-resistant human NCI-H1975 cells assessed as transcriptional upregulation of Hsp70 after 24 hrs by Western blot method. The class given is cell-based. In short, it runs like this: as §1
Test [8] has as its system NCI-H1975. Nature of the test: Downregulation of ERK1/2 in gefitinib-resistant human NCI-H1975 cells at 1 to 100 uM after 24 hrs by Western blot method. The class given is functional, cell-based. In short, it runs like this: as §1
Test [9] addresses Heat shock protein HSP 90-beta (Homo sapiens) (UniProt P08238). In words: Inhibition of HSP90 in gefitinib-resistant human NCI-H1975 cells assessed as downregulation of Thr202/Tyr204 phosphorylated ERK1/2 level at 1 to 100 uM after 24 hrs by Western blot method. The class given is cell-based. In short, it runs like this: as §1
The target is the same in test [10]. In words: Inhibition of HSP90 in gefitinib-resistant human NCI-H1975 cells assessed as downregulation of Tyr1068 phosphorylated EGFR level at 1 to 100 uM after 24 hrs by Western blot method. The class given is cell-based. In short, it runs like this:
as §1

Test [11] shares this target. In words: Inhibition of HSP90 in gefitinib-resistant human NCI-H1975 cells assessed as degradation of EGFR after 24 hrs by Western blot method. The class given is cell-based. An outline of the steps: as §1
For test [12] the target is unchanged. In words: Inhibition of HSP90 in gefitinib-resistant human NCI-H1975 cells assessed as degradation of MET at 40 uM after 24 hrs by Western blot method. The class given is cell-based. An outline of the steps:
as §2

The target is the same in test [13]. In words: Inhibition of HSP90 in gefitinib-resistant human NCI-H1975 cells assessed as degradation of AKT at 40 uM after 24 hrs by Western blot method. The class given is cell-based. In short, it runs like this:
as §2

Test [14] has the same target. Nature of the test: Inhibition of HSP90 in gefitinib-resistant human NCI-H1975 cells assessed as degradation of EGFR at 40 uM after 24 hrs by Western blot method. The class given is cell-based. In short, it runs like this: as §2
Test [15] has the same target. Nature of the test: Inhibition of HSP90 in gefitinib-resistant human NCI-H1975 cells assessed as degradation of HER2 after 24 hrs by Western blot method. The class given is cell-based. An outline of the steps:
as §1

Active and inactive are the calls of the source. The rule behind the calls is not given here.

In ChEMBL document CHEMBL3098079, “Discovery of hybrid Hsp90 inhibitors and their anti-neoplastic effects against gefitinib-resistant non-small cell lung cancer (NSCLC)” (2014) one finds GI50, inhibition and Activity data, which are given here for five compounds.

The GI50 is the concentration giving 50% growth inhibition. A higher GI50 goes with lower sensitivity of the cells.

Sequence of Heat shock protein HSP 90-beta (Homo sapiens) (P08238 whole entry): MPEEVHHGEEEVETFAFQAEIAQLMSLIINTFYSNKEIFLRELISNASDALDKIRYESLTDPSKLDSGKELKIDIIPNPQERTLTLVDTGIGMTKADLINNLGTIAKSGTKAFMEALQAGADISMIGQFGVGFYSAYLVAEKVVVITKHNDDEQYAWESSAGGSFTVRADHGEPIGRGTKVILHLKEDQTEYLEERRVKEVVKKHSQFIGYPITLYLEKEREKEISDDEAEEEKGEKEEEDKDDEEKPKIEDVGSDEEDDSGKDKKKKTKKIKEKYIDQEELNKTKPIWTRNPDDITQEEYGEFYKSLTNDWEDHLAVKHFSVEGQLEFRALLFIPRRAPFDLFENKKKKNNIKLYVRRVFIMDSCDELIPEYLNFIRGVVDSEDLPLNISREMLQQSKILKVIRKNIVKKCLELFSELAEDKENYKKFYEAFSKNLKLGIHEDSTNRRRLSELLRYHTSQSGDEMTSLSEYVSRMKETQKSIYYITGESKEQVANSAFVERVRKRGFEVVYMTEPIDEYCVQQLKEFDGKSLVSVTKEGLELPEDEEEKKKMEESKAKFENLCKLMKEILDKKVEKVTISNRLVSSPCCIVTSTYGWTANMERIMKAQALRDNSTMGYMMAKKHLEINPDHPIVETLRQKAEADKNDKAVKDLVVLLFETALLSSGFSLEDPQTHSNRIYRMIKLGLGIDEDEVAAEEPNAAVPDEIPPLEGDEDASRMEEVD

Compound `CCNC(=O)c1n[nH]c(-c2cc(Cl)c(O)cc2O)c1-c1ccc(OC)cc1` had a GI50 in the test with NCI-H1975 [1] of 1 µM. That is a single-digit micromolar value.

Regarding `COc1cc(/C=C/C(=O)c2cc(Cl)c(O)cc2O)cc(OC)c1OC`, the inhibition result in test [2], in test [3], in test [4], in test [9], in test [10] and in [12] was “Active” in each case. For the same compound, the inhibition result in test [13] and in test [14] was “Active” throughout. The inhibition result (in [5]; in test [6]; in [7]; in test [11]; in the test with NCI-H1975 [1]; in test [15]) was “Dose-dependent effect” each time. Also, the result in the test on NCI-H1975 [8] was inactive. The compound also yielded a GI50 in the test with NCI-H1975 [1] of 48 µM.

Turning to `O=C(/C=C/c1ccc(O)cc1O)c1cc(Cl)c(O)cc1O`, the inhibition result in the test with NCI-H1975 [1] is “Dose-dependent effect”.

In the case of `COc1ccc(/C=C/C(=O)c2cc(Cl)c(O)cc2O)c(OC)c1`, in the test with NCI-H1975 [1], the inhibition result was “Dose-dependent effect”.

In turn, `CCCCn1c(Cc2cc(OC)c(OC)c(OC)c2)nc2c(N)ncnc21` returned a GI50 in the test with NCI-H1975 [1] of 50 µM.
